# Experimental data from ChEMBL document CHEMBL1165860, “Synthesis and potential cytotoxic activity of new phenanthrylphenol-pyrrolobenzodiazepines” (2010).
# The source made the active and inactive calls. The rule behind the calls is not given here.
# What was measured:
# [1] = test system: MCF7; assay: Cell cycle arrest in human MCF7 cells assessed as accumulation at S phase at 4 uM after 24 hrs using propidium iodide staining by flow cytometry; format: functional
# Outline: (§1)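 MCF-7 cells were grown in DMEM with 10% fetal calf serum, penicillin and streptomycin, at 37 °C in 5% CO2. They were treated for 24 h at 2 and 4 µM, with DMSO-treated cells as controls. Cells were trypsinised, fixed in ice-cold 70% ethanol at 4 °C for 30 min, and RNaseA-treated at 37 °C for 30 min. Phases were read by flow cytometry.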
# [2] = test system: M14; assay: Growth inhibition of human M14 cells after 24 hrs by MTT assay; format: functional; settings: M14, 24 h
# [3] = test system: MDA-MB-435; assay: Growth inhibition of human MDA-MB-435 cells after 24 hrs by MTT assay; format: functional; settings: MDA-MB-435, 24 h
# [4] = test system: MCF7; assay: Cell cycle arrest in human MCF7 cells assessed as accumulation at G0 phase at 2 uM after 24 hrs using propidium iodide staining by flow cytometry; format: functional; outline: as §1
# [5] = test system: A498; assay: Growth inhibition of human A498 cells after 24 hrs by MTT assay; format: functional; settings: A498, 24 h
# [6] = test system: SK-MEL-2; assay: Growth inhibition of human SK-MEL-2 cells after 24 hrs by MTT assay; format: functional; settings: SK-MEL-2, 24 h
# [7] = test system: MCF7; assay: Increase of cytosolic cytochrome c level in human MCF7 cells at 2 uM after 24 hrs by Western blot analysis; format: functional, cell-based
# Outline: (§2)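 MCF-7 cells were grown in DMEM with 10% FCS and penicillin/streptomycin at 37 °C in 5% CO2, then treated for 24 h. Cells were lysed in ice-cold RIPA buffer with protease inhibitors and NaF. Protein was measured by Bradford assay, and 30 µg per lane was run on 12% SDS-PAGE and transferred to PVDF. Antibody steps: primary at 4 °C overnight, HRP secondary 1:2000, chemiluminescent detection.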
# [8] = test system: UO-31; assay: Growth inhibition of human UO31 cells after 24 hrs by MTT assay; format: functional; settings: UO-31, 24 h
# [9] = test system: U-251; assay: Growth inhibition of human U251 cells after 24 hrs by MTT assay; format: functional; settings: U-251, 24 h
# [10] = test system: MCF7; assay: Induction of apoptosis in human MCF7 cells assessed as increase of caspase 9 activation at 4 uM after 1 hr by fluorimetry based assay; format: functional, cell-based
# [11] = test system: SK-MEL-28; assay: Growth inhibition of human SK-MEL-28 cells after 24 hrs by MTT assay; format: functional; settings: SK-MEL-28, 24 h
# [12] = test system: MCF7; assay: Induction of apoptosis in human MCF7 cells assessed as increase of caspase 8 activation at 4 uM after 1 hr by […] method; format: functional, cell-based
# Outline: (§3)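 Colorimetric caspase-8 kit on lysates of treated MCF-7 cells. The IETD-pNA substrate was incubated with cell lysate at 37 °C for 1 h, and absorbance was read at 405 nm. Untreated cells served as the control.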
# [13] = test system: NCI/ADR-RES; assay: Growth inhibition of human NCI/ADR-RES cells after 24 hrs by MTT assay; format: functional
# [14] = test system: HOP-92; assay: Growth inhibition of human HOP92 cells after 24 hrs by MTT assay; format: functional; settings: HOP-92, 24 h
# [15] = test system: NCI-H460; assay: Growth inhibition of human NCI-H460 cells after 24 hrs by MTT assay; format: functional; settings: NCI-H460, 24 h
# [16] = test system: IGROV-1; assay: Growth inhibition of human IGROV1 cells after 24 hrs by MTT assay; format: functional; settings: IGROV-1, 24 h
# [17] = test system: K562; assay: Growth inhibition of human K562 cells after 24 hrs by MTT assay; format: functional; settings: K562, 24 h
# [18] = test system: OVCAR-5; assay: Growth inhibition of human OVCAR5 cells after 24 hrs by MTT assay; format: functional; settings: OVCAR-5, 24 h
# [19] = test system: MCF7; assay: Growth inhibition of human MCF7 cells after 24 hrs by MTT assay; format: functional; settings: MCF7, 24 h
# [20] = test system: MCF7; assay: Increase of cytosolic cytochrome c level in human MCF7 cells at 4 uM after 24 hrs by Western blot analysis; format: functional, cell-based; outline: as §2
# [21] = test system: SK-OV-3; assay: Growth inhibition of human SKOV3 cells after 24 hrs by MTT assay; format: functional; settings: SK-OV-3, 24 h
# [22] = test system: HCT-116; assay: Growth inhibition of human HCT116 cells after 24 hrs by MTT assay; format: functional; settings: HCT-116, 24 h
# [23] = test system: SR; assay: Growth inhibition of human SR cells after 24 hrs by MTT assay; format: functional
# [24] = test system: COLO 205; assay: Growth inhibition of human COLO205 cells after 24 hrs by MTT assay; format: functional; settings: COLO 205, 24 h
# [25] = test system: MCF7; assay: Induction of apoptosis in human MCF7 cells assessed as increase of caspase 8 activation at 2 uM after 1 hr by […] method; format: functional, cell-based; outline: as §3
# [26] = test system: NCI-H322M; assay: Growth inhibition of human NCI-H322M cells after 24 hrs by MTT assay; format: functional
# [27] = test system: MCF7; assay: Cytotoxicity against human MCF7 cells at 4 uM after 24 hrs by MTT assay relative to control; format: functional, cell-based
# Outline: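 MCF-7 cells were seeded at 10,000 cells/well in DMEM with 10% fetal calf serum. They were exposed to 0.5, 1, 2 and 4 µM for 24 h. MTT reduction to formazan was read at 570 nm, with untreated controls taken as 100% viability. DMSO-treated cells served as an additional control.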
# [28] = test system: DU-145; assay: Growth inhibition of human DU145 cells after 24 hrs by MTT assay; format: functional; settings: DU-145, 24 h
# [29] = test system: MCF7; assay: Cell cycle arrest in human MCF7 cells assessed as accumulation at G1 phase at 4 uM after 24 hrs using propidium iodide staining by flow cytometry; format: functional; outline: as §1
# [30] = test system: RXF 393; assay: Growth inhibition of human RXF393 cells after 24 hrs by MTT assay; format: functional; settings: RXF 393, 24 h
# [31] = Growth inhibition of human […] cells after 24 hrs by MTT assay; format: functional
# [32] = test system: MCF7; assay: Cell cycle arrest in human MCF7 cells assessed as accumulation at G0 phase at 4 uM after 24 hrs using propidium iodide staining by flow cytometry; format: functional; outline: as §1
# [33] = test system: OVCAR-3; assay: Growth inhibition of human OVCAR-3 cells after 24 hrs by MTT assay; format: functional; settings: OVCAR-3, 24 h
# [34] = test system: SNB-75; assay: Growth inhibition of human SNB75 cells after 24 hrs by MTT assay; format: functional; settings: SNB-75, 24 h
# [35] = test system: HCC 2998; assay: Growth inhibition of human HCC2998 cells after 24 hrs by MTT assay; format: functional; settings: HCC 2998, 24 h
# [36] = test system: SN12C; assay: Growth inhibition of human SN12C cells after 24 hrs by MTT assay; format: functional
# [37] = test system: MCF7; assay: Increase of PARP cleavage in human MCF7 cells at 2 uM after 24 hrs by Western blot analysis; format: functional, cell-based; outline: as §2
compound,measurement,setting,value
COc1cc2c(cc1OCCCOc1ccc(-c3cc4ccccc4c4ccccc34)cc1)N=C[C@@H]1CCCN1C2=O,Activity,[1],13.05%
same,GI50,[2],570 nM
same,GI50,[3],240 nM
same,Activity,[4],4.47%
same,GI50,[5],690 nM
same,GI50,[6],40 nM
same,Activity,[7],Active
same,GI50,[8],160 nM
same,GI50,[9],910 nM
same,Activity,[10],Active
same,GI50,[11],1260 nM
same,Activity,[12],Active
same,GI50,[13],1670 nM
same,GI50,[14],360 nM
same,GI50,[15],1040 nM
same,GI50,[16],120 nM
same,GI50,[17],270 nM
same,GI50,[18],1200 nM
same,GI50,[19],170 nM
same,Activity,[20],Active
same,GI50,[21],1560 nM
same,GI50,[22],250 nM
same,GI50,[23],220 nM
same,GI50,[24],1190 nM
same,Activity,[25],Active
same,GI50,[26],1590 nM
same,Activity,[27],Active
same,GI50,[28],400 nM
same,Activity,[29],75.33%
same,GI50,[30],240 nM
same,GI50,[31],190 nM
same,Activity,[32],8.35%
same,GI50,[33],250 nM
same,GI50,[34],210 nM
same,GI50,[35],1210 nM
same,GI50,[36],510 nM
same,Activity,[37],Active
